Experimental data taken from ChEMBL document CHEMBL4699443, “Position of lipidation influences anticancer activity of Smac analogs” (Bioorg Med Chem Lett, 2019).
Calls of active or inactive are those of the source. No cut-off for these calls is given here. Non-standard residues stand in square brackets, D forms with d. Residues, ends and D or L forms follow the SMILES beside them. *: point of attachment. Phe(3,5-F2) = N[C@@H](Cc1cc(F)cc(F)c1)C(=O)O; X1 = CCCCCCCCCCCCCCCCCCSCCN*; X3 = CCCCCCCCCCCCCCCCCC*; Ac4c = NC1(C(=O)O)CCC1

Key:
NALM-6 = experiment: Antiproliferative activity against human NALM6 cells assessed as growth inhibition after 48 hrs by PrestoBlue dye based fluorescence assay; format: functional, cell-based; settings: NALM-6, 48 h
KOPN-8 [1] = experiment: Induction of apoptosis in human KOPN8 cells assessed as early apoptotic cells at 10 uM after 168 hrs by AnnexinV/PI-staining based flow cytometry; format: functional
In short: (§1)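 KOPN-8 cells treated with 1 or 10 μM compound, alone or as an equimolar two-compound mixture. Cultured for a time course, then stained with annexin V and propidium iodide. Read by flow cytometry; populations gated by annexin V/PI staining, including annexin V+/PI+ double positives.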

KOPN-8 [2] = experiment: Induction of apoptosis in human KOPN8 cells assessed as early apoptotic cells at 10 uM after 72 hrs by AnnexinV/PI-staining based flow cytometry; format: functional; in short: as §1
[3] = Antiproliferative activity against human CEMTL cells assessed as growth inhibition after 48 hrs by PrestoBlue dye based fluorescence assay; format: functional, cell-based; settings: CEM-TL
KOPN-8 [4] = experiment: Induction of apoptosis in human KOPN8 cells assessed as viable cells at 10 uM after 72 hrs by AnnexinV/PI-staining based flow cytometry; format: functional; settings: read-out: Activity; in short: as §1
KOPN-8 [5] = experiment: Induction of apoptosis in human KOPN8 cells assessed as increase in caspase 3/7 activity at 0.1 to 50 uM after 24 hrs by Caspase-glo reagent based microplate reader analysis relative to control; format: functional; settings: dose microM 0.1-50
In short: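 MDA-MB-231 or KOPN-8 cells treated at concentrations across 0–50 μM in dose response. Enzymatic activity of caspase-3/7 and caspase-9 measured and expressed as fold increase.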

TF-1 = experiment: Antiproliferative activity against human TF1 cells assessed as growth inhibition after 48 hrs by PrestoBlue dye based fluorescence assay; format: functional, cell-based; settings: TF-1, 48 h
MV4-11 = experiment: Antiproliferative activity against human MV4-11 cells assessed as growth inhibition after 48 hrs by PrestoBlue dye based fluorescence assay; format: functional, cell-based; settings: MV4-11, 48 h
KOPN-8 [6] = experiment: Induction of apoptosis in human KOPN8 cells assessed as viable cells at 10 uM after 24 hrs by AnnexinV/PI-staining based flow cytometry; format: functional; settings: read-out: Activity; in short: as §1
KOPN-8 [7] = experiment: Induction of apoptosis in human KOPN8 cells assessed as necrotic cells at 10 uM after 168 hrs by AnnexinV/PI-staining based flow cytometry; format: functional; in short: as §1
THP-1 = experiment: Antiproliferative activity against human THP1 cells assessed as growth inhibition after 48 hrs by PrestoBlue dye based fluorescence assay; format: functional, cell-based; settings: THP-1, 48 h
KOPN-8 [8] = experiment: Antiproliferative activity against human KOPN-8 cells assessed as growth inhibition after 48 hrs by PrestoBlue dye based fluorescence assay; format: functional, cell-based; settings: KOPN-8, 48 h
KOPN-8 [9] = experiment: Induction of apoptosis in human KOPN8 cells assessed as late apoptotic cells at 10 uM after 24 hrs by AnnexinV/PI-staining based flow cytometry; format: functional; in short: as §1
MOLT-4 = experiment: Antiproliferative activity against human MOLT-4 cells assessed as growth inhibition after 48 hrs by PrestoBlue dye based fluorescence assay; format: functional, cell-based; settings: MOLT-4, 48 h
KOPN-8 [10] = experiment: Induction of apoptosis in human KOPN8 cells assessed as early apoptotic cells at 10 uM after 24 hrs by AnnexinV/PI-staining based flow cytometry; format: functional; in short: as §1
KOPN-8 [11] = experiment: Induction of apoptosis in human KOPN8 cells assessed as viable cells at 10 uM after 48 hrs by AnnexinV/PI-staining based flow cytometry; format: functional; settings: read-out: Activity; in short: as §1
KOPN-8 [12] = experiment: Induction of apoptosis in human KOPN8 cells assessed as necrotic cells at 10 uM after 24 hrs by AnnexinV/PI-staining based flow cytometry; format: functional; in short: as §1
KOPN-8 [13] = experiment: Induction of apoptosis in human KOPN8 cells assessed as increase in caspase 9 activity at 0.1 to 50 uM after 24 hrs by Caspase-glo reagent based microplate reader analysis relative to control; format: functional; settings: dose microM 0.1-50, time […]
KOPN-8 [14] = experiment: Induction of apoptosis in human KOPN8 cells assessed as early apoptotic cells at 10 uM after 48 hrs by AnnexinV/PI-staining based flow cytometry; format: functional; in short: as §1
KOPN-8 [15] = experiment: Induction of apoptosis in human KOPN8 cells assessed as late apoptotic cells at 10 uM after 168 hrs by AnnexinV/PI-staining based flow cytometry; format: functional; in short: as §1
KOPN-8 [16] = experiment: Induction of apoptosis in human KOPN8 cells assessed as necrotic cells at 10 uM after 48 hrs by AnnexinV/PI-staining based flow cytometry; format: functional; in short: as §1
KOPN-8 [17] = experiment: Induction of apoptosis in human KOPN8 cells assessed as necrotic cells at 10 uM after 72 hrs by AnnexinV/PI-staining based flow cytometry; format: functional; in short: as §1
KOPN-8 [18] = experiment: Induction of apoptosis in human KOPN8 cells assessed as late apoptotic cells at 10 uM after 72 hrs by AnnexinV/PI-staining based flow cytometry; format: functional; in short: as §1
KOPN-8 [19] = experiment: Induction of apoptosis in human KOPN8 cells assessed as viable cells at 10 uM after 168 hrs by AnnexinV/PI-staining based flow cytometry; format: functional; settings: read-out: Activity; in short: as §1
Jurkat = experiment: Antiproliferative activity against human Jurkat cells assessed as growth inhibition after 48 hrs by PrestoBlue dye based fluorescence assay; format: functional, cell-based
KOPN-8 [20] = experiment: Induction of apoptosis in human KOPN8 cells assessed as late apoptotic cells at 10 uM after 48 hrs by AnnexinV/PI-staining based flow cytometry; format: functional; in short: as §1

Compound `CCCCCCCCCCCCCCCCCCSCCNC(=O)[C@@H]1CCCN1C(=O)[C@H](CCCNC(=N)N)NC(=O)C1(NC(=O)[C@@H]2CCCN2C(=O)[C@H](Cc2cc(F)cc(F)c2)NC(=O)[C@@H](N)CSCCCCCCCCCCCCCCCCCC)CCC1` (H-C(X3)[Phe(3,5-F2)]P[Ac4c]RP-X1) has an EC50 (NALM-6) of 5.6 µM, an Activity (KOPN-8 [1]) of 3.81% and an Activity (KOPN-8 [2]) of 0.58%. For the same compound, the EC50 [3] was 5.9 µM, the viability at 10 µM (KOPN-8 [4]) was 91.6% and the “fold change (FC)” value (KOPN-8 [5]) was 3.6. For the same compound, the EC50 (TF-1) was 4.2 µM, the EC50 (MV4-11) was 9.2 µM and the viability at 10 µM (KOPN-8 [6]) was 87.7%. The Activity (KOPN-8 [7]) was 1.59%, the EC50 (THP-1) was 9.5 µM and the EC50 (KOPN-8 [8]) was 1000 nM. For the same compound, the Activity (KOPN-8 [9]) was 9.22%, the EC50 (MOLT-4) was 6.5 µM and the Activity (KOPN-8 [10]) was 1.09%. For the same compound, the viability at 10 µM (KOPN-8 [11]) was 87.1%, the Activity (KOPN-8 [12]) was 2.04% and the Activity (KOPN-8 [13]) was “inactive”. The Activity (KOPN-8 [14]) was 1.19%, the Activity (KOPN-8 [15]) was 26.4% and the Activity (KOPN-8 [16]) was 2.15%. The Activity (KOPN-8 [17]) was 1.23%, the Activity (KOPN-8 [18]) was 6.63% and the viability at 10 µM (KOPN-8 [19]) was 68.2%. For the same compound, the EC50 (Jurkat) was 21.7 µM and the Activity (KOPN-8 [20]) was 9.59%.
